Experimental data reported in publication PMC2929396 (Chemistry & biology, 2010).
Like-named read-outs stand apart in the source and are kept apart here.

Tests used:
P. falciparum [1] = assay: Phenotypic effects in Geimsa-stained thin blood smears; format: cell-based, Plasmodium falciparum; conditions: schizonts treated 24 h
How it was run: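 Synchronous schizont-stage cultures were exposed to inhibitor for 24 h across increasing concentrations. Morphology was assessed on Giemsa-stained thin blood smears.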

DPAP1 [2] = target: T1, DPAP1 (Plasmodium falciparum, UniProt Q8IIJ9); format: biochemical
T1 sequence (Q8IIJ9 370-599 limits assumed): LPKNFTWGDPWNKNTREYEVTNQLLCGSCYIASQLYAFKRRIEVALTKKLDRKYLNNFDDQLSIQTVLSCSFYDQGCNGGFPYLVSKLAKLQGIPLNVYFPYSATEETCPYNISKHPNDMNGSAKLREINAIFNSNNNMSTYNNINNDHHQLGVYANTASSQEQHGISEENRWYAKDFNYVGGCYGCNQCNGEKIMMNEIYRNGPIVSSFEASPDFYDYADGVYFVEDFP
T1 sequence (Q8IIJ9 28-209 limits assumed): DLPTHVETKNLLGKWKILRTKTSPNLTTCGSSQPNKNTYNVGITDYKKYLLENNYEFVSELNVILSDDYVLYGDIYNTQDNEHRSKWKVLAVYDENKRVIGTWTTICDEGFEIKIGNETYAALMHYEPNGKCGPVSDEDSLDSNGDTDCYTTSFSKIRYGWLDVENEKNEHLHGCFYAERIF
T1 sequence (Q8IIJ9 600-700 limits assumed): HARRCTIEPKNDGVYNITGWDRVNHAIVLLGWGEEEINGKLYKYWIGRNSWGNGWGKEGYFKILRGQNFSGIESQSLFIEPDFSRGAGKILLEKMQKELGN
How it was run: (§1)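 Trophozoite or merozoite lysates, or intact schizonts, were used in acetate buffer (50 mM sodium acetate, 5 mM MgCl2, 5 mM DTT, pH 5.5). Lysates were preincubated 30 min with 10 µM inhibitor, then labeled 1 h. FY01 labeled DPAPs (fluorescent SDS-PAGE scan) and 125I-DCG04 labeled falcipains (autoradiography). Loss of band signal indicated inhibition, and IC50s came from quantified gel bands.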

DPAP1 [3] = target: T1, DPAP1; assay: DPAP1 specific fluorogenic assay; format: biochemical
How it was run: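 DPAP1 activity was assayed at 25 °C in pH 5.5 acetate buffer with 1% parasite lysate and 10 µM (Pro-Arg)2-Rho. Turnover was read for 5 min (ex 492/em 523 nm). Lysates were pretreated with inhibitor for set times (0.1–2 h). IC50 came from dose response fits. For ki, v/v0 relative to DMSO was fitted to a simple irreversible inhibitor model.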

[4] = Stability after overnight incubation in mouse serum; format: in vitro ADME; conditions: 37 °C
How it was run: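 Inhibitor was incubated overnight at 37 °C in mouse serum. Remaining potency was tested as the ability to block FY01 labeling of DPAP1 in parasite lysates, run before and after serum exposure.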

FPs (FP2/3) = assay: Competition assay with activity-based probe 125I-DCG04, falcipain labeling; format: biochemical, Plasmodium falciparum; conditions: parasite lysates
How it was run: as §1

DPAP3 = assay: Competition assay with activity-based probe FY01, DPAP3 labeling; format: biochemical, Plasmodium falciparum; conditions: parasite lysates
How it was run: as §1

[5] = ref personal communication, David Percival, Merck; cited from earlier work
P. falciparum [6] = assay: P. falciparum replication assay; format: cell-based, Plasmodium falciparum; conditions: read-out: EC50Pot; standard 75 h replication assay, ring stage D10 parasites
How it was run: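 D10 parasites were synchronized by 70% Percoll schizont harvest, a 1 h invasion window and sorbitol. Ring-stage cultures (~2% parasitemia, 0.5% hematocrit) were treated with compound for ~75 h, until DMSO controls reached schizonts. Infected versus uninfected RBCs were counted by FACS. EC50Pot was fitted to a dose response curve.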

P. falciparum [7] = assay: Replication assay after 1h treatment and washout; format: cell-based, Plasmodium falciparum; conditions: 1h treatment at different life cycle stages
How it was run: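 Tightly synchronized parasites were exposed 1 h to inhibitor or DMSO at 1, 10, 18, 30, 38 or 46 h post-invasion. They were then washed 3× and cultured until progeny in DMSO controls reached schizonts (~80 h p.i.). Parasitemia was read by FACS from 3 independent measurements, reported as standard error.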

[8] = system: NK65 P. berghei parasites; assay: P. berghei mouse model of malaria, parasitemia; format: in vivo, Balb/c mice; conditions: Figure S2
[9] = Compound toxicity and pharmacokinetics in mice; format: in vivo; conditions: Figure S2
HFF cells = assay: Cell toxicity, CellTiter-Glo; format: cell-based, human; conditions: ATP production after 24 h treatment of HFF cells with 0.01–100 µM compound
How it was run: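 HFF cells were incubated 24 h with inhibitor (0.01–100 µM) or DMSO. Viability was read as ATP by CellTiter-Glo. EC50Tox was obtained by fitting the data to a dose response curve.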

C[C@H](N)C(=O)N[C@@H](Cc1ccc(I)cc1)C(=O)C=[N+]=[N-] [Ala-4(I)Phe-DMK]
concentration inducing schizont arrest and a FV defect (P. falciparum [1]): ≥ 1 µM | block of DPAP1 labeling by ABP (DPAP1 [2]; lysates, 30 min with 10 µM inhibitor then 1h FY01): efficiently blocked labeling | selectivity towards DPAP1 over DPAP3 and the FPs (DPAP1 [2]; other papain fold cysteine proteases of P. falciparum): at least 1000 fold | IC50 (DPAP1 [3]; read-out: IC50DPAP1,1h, 1h, lysates): 0.0064 µM | IC50 (DPAP1 [3]; read-out: IC50DPAP1,2h, 2h treatment of parasite lysates): 0.002 µM | second order rate constant of inhibition (ki) (DPAP1 [3]; trophozoite lysates incubated with inhibitor 0.1–2h): 35000 ± 3000 M⁻¹ s⁻¹ | ability to inhibit DPAP1 after incubation in mouse serum [4]: lost virtually all of their activity | inhibition of FPs (ABP labeling) (FPs (FP2/3)): but not FPs or DPAP3 | inhibition of DPAP3 (ABP labeling) (DPAP3): but not FPs or DPAP3 | pharmacokinetic (PK) properties [5]: very poor | EC50 (P. falciparum [6]): 0.0028 µM | sensitivity at trophozoite stage relative to other stages (P. falciparum [7]): 10 times

CCC[C@H](N)C(=O)N[C@H](/C=C/S(=O)(=O)c1ccccc1)CCc1ccccc1 [JCP-410]
effect in vivo [8]: no effect | PK properties [9]: poor

CCCCC(C(=O)COC(=O)c1c(C)cccc1C)n1cc(C2(N)CCCCC2)nn1 (stereo not shown) [ML4091]
EC50Tox (HFF cells): 12000 (3000) nM | EC50 (P. falciparum [6]): 6 µM

CCCCC(C(=O)COc1c(F)c(F)cc(F)c1F)n1cc(C2(N)CCN(C(N)=O)CC2)nn1 (stereo not shown) [ML4154]
EC50Tox (HFF cells): 30000 (5000) nM | EC50 (P. falciparum [6]): 45 µM

CCCCC(C(=O)COc1c(F)c(F)cc(F)c1F)n1cc(C2(N)CCNCC2)nn1 (stereo not shown) [ML4162]
EC50Tox (HFF cells): 68000 (4000) nM | EC50 (P. falciparum [6]): 0.22 µM

CCCCC(C(=O)COc1c(F)c(F)cc(F)c1F)n1cc(C2(N)CCN(C(C)=O)CC2)nn1 (stereo not shown) [ML4163]
EC50Tox (HFF cells): > 100000 nM | EC50 (P. falciparum [6]): > 100 µM
